Assays:
[1] = biological target: T1, Calcium/calmodulin-dependent protein kinase type IV (Homo sapiens, UniProt Q16566); experiment: Inhibition of CaMK4
T1 sequence (Q16566 whole entry): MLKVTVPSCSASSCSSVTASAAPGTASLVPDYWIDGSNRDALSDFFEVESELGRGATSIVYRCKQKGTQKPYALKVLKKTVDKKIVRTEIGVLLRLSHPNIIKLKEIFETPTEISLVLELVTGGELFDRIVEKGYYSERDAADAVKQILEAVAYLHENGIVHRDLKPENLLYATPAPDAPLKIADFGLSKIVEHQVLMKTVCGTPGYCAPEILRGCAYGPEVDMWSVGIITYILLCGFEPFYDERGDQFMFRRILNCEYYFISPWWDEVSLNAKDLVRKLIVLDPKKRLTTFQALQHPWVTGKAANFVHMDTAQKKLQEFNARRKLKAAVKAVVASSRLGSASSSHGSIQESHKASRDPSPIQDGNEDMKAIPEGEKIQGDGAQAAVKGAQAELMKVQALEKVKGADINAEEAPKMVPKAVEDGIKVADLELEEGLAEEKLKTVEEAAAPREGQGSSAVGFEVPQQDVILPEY
In short: (§1)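 Recombinant kinases were commercial, or baculovirus-expressed and purified by His-tag or GST affinity. Each was incubated 1 h with biotinylated substrate peptide (2 µM), γ-[33P]-ATP (5 µM) and inhibitor (3-10000 nM, 2% DMSO) in 25 mM Hepes pH 7.5, 10 mM MgCl2, Na3VO4. Reactions were stopped with EDTA/NaCl and read by streptavidin FlashPlate capture. IC50 came from titrations, converted to Ki by Cheng-Prusoff.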

[2] = biological target: Tyrosine-protein kinase JAK3 (Homo sapiens, UniProt P52333); experiment: Inhibition of JAK3
In short: (§2)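 Recombinant tyrosine kinases were incubated 1 h with biotinylated peptide (0.5 µM), ATP (10 µM to 1 mM) and inhibitor in 2% DMSO. Buffer was 50 mM Hepes pH 7.4 with MgCl2, MnCl2 and vanadate. Detection was HTRF: Eu anti-pY antibody plus streptavidin-APC, read 60 min later. IC50 came from titration curves, converted to Ki by Cheng-Prusoff.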

[3] = biological target: Vascular endothelial growth factor receptor 1 (Homo sapiens, UniProt P17948); experiment: Inhibition of Flt1; in short: as §2
[4] = biological target: Serine/threonine-protein kinase pim-2 (Homo sapiens, UniProt Q9P1W9); experiment: Inhibition of Pim2
[5] = biological target: Tyrosine-protein kinase Fyn (Homo sapiens, UniProt P06241); experiment: Inhibition of Fyn; in short: as §2
[6] = biological target: Receptor tyrosine-protein kinase erbB-2 (Homo sapiens, UniProt P04626); experiment: Inhibition of ErbB2; in short: as §2
[7] = biological target: Tyrosine-protein kinase Blk (Homo sapiens, UniProt P51451)
Activated CDC42 kinase 1 = Activated CDC42 kinase 1 (Homo sapiens, UniProt Q07912); experiment: Inhibition of CDC42; in short: as §1
[8] = biological target: Tyrosine-protein kinase JAK2 (Homo sapiens, UniProt O60674); experiment: Inhibition of JAK2; in short: as §2
[9] = biological target: Mast/stem cell growth factor receptor Kit (Homo sapiens, UniProt P10721); experiment: Inhibition of cKit
In short: (§3)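 Tyrosine kinases (recombinant, His/GST-purified or commercial) measured by HTRF: 0.5 µM biotinylated peptide, ATP 10 µM to 1 mM, inhibitor in 2% DMSO, 1 h in 50 mM Hepes pH 7.4 with MgCl2, MnCl2, Na3VO4, DTT, BSA. IC50 from six-point titrations; Ki via Cheng-Prusoff.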

[10] = biological target: Tyrosine-protein kinase ABL1 (Homo sapiens, UniProt P00519); experiment: Inhibition of Abl; in short: as §2
[11] = biological target: T2, Serine/threonine-protein kinase Sgk1 (Homo sapiens, UniProt O00141); experiment: Inhibition of SGK
T2 sequence (O00141 whole entry): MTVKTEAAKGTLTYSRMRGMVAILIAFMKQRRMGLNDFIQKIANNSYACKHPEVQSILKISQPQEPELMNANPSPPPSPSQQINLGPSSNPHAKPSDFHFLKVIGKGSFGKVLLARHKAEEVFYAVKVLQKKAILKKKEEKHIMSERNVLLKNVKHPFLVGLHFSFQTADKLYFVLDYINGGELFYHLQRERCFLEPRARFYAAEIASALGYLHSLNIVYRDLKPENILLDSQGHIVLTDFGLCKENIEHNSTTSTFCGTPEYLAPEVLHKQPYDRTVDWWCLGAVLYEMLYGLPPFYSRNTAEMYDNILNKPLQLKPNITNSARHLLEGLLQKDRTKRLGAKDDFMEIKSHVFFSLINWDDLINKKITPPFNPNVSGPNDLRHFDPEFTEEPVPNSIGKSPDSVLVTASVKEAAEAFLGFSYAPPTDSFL

[12] = biological target: Tyrosine-protein kinase Lyn (Homo sapiens, UniProt P07948); experiment: Inhibition of Lyn; in short: as §2
[13] = biological target: Death-associated protein kinase 3 (Homo sapiens, UniProt O43293); experiment: Inhibition of ZipK
[14] = biological target: High affinity nerve growth factor receptor (Homo sapiens, UniProt P04629)
[15] = biological target: Inhibitor of nuclear factor kappa-B kinase subunit beta (Homo sapiens, UniProt O14920); experiment: Inhibition of IKK-beta; in short: as §1
[16] = biological target: Macrophage colony-stimulating factor 1 receptor (Homo sapiens, UniProt P07333); experiment: Inhibition of CSF1R; in short: as §2
[17] = biological target: Tyrosine-protein kinase Lck (Homo sapiens, UniProt P06239)
[18] = biological target: Non-receptor tyrosine-protein kinase TYK2 (Homo sapiens, UniProt P29597); experiment: Inhibition of Tyk2; in short: as §3
[19] = biological target: BDNF/NT-3 growth factors receptor (Homo sapiens, UniProt Q16620); experiment: Inhibition of TrkB; in short: as §3
[20] = biological target: Receptor-type tyrosine-protein kinase FLT3 (Homo sapiens, UniProt P36888); experiment: Inhibition of Flt3; in short: as §2
[21] = biological target: Fibroblast growth factor receptor 3 (Homo sapiens, UniProt P22607); experiment: Inhibition of FGFR3; in short: as §2
[22] = biological target: Hepatocyte growth factor receptor (Homo sapiens, UniProt P08581)
[23] = biological target: Serine/threonine-protein kinase PAK 4 (Homo sapiens, UniProt O96013); experiment: Inhibition of PAK4; in short: as §1
[24] = biological target: Proto-oncogene tyrosine-protein kinase Src (Homo sapiens, UniProt P12931); experiment: Inhibition of Src; in short: as §3
[25] = biological target: 3-phosphoinositide-dependent protein kinase 1 (Homo sapiens) (UniProt O15530); experiment: Inhibition of PDK1
[26] = biological target: Fibroblast growth factor receptor (Homo sapiens, UniProt P22607+P11362+P22455+P21802); experiment: Inhibition of FGFR; assay type: protein assay; in short: as §2
Insulin receptor = Insulin receptor (Homo sapiens, UniProt P06213)
[27] = Cmax in po dosed Sprague-Dawley rat; assay type: ADME, organism-based; set-up: route oral; details: in vivo
In short: (§4)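 Sprague-Dawley rats were dosed orally. Oral half-life is reported in hours and Cmax as the maximum plasma concentration in µM. AUC is total oral exposure from t = 0 to t = ∞, in µg·h/mL.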

[28] = biological target: Mitogen-activated protein kinase 13 (Homo sapiens, UniProt O15264)
[29] = AUC in po dosed Sprague-Dawley rat; assay type: ADME, organism-based; details: plasma; in short: as §4
[30] = Plasma clearance in iv dosed Sprague-Dawley rat; assay type: ADME, organism-based
[31] = Oral bioavailability in Sprague-Dawley rat; assay type: ADME, organism-based; details: in vivo
[32] = Volume of distribution in iv dosed Sprague-Dawley rat; assay type: ADME, organism-based; details: in vivo, read-out: Vdss
[33] = Half life in po dosed Sprague-Dawley rat; assay type: ADME, organism-based; details: in vivo; in short: as §4
[34] = Tmax in po dosed Sprague-Dawley rat; assay type: ADME, organism-based; details: in vivo
[35] = AUC in iv dosed Sprague-Dawley rat; assay type: ADME, organism-based; details: plasma
In short: (§5)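 Sprague-Dawley rats received 5 mg/kg intravenously. Half-life is reported in hours. AUC is total drug exposure after iv dosing, from t = 0 to t = ∞, in µg·h/mL.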

[36] = Volume of distribution at steady state in iv dosed Sprague-Dawley rat; assay type: ADME, organism-based; details: in vivo, read-out: Vss
[37] = Half life in iv dosed Sprague-Dawley rat; assay type: ADME, organism-based; details: in vivo; in short: as §5
[38] = biological target: Mitogen-activated protein kinase 10 (Homo sapiens, UniProt P53779); experiment: Inhibition of JNK3-mediated ATF2 phosphorylation

Activated CDC42 kinase 1, sequence (Q07912 whole entry): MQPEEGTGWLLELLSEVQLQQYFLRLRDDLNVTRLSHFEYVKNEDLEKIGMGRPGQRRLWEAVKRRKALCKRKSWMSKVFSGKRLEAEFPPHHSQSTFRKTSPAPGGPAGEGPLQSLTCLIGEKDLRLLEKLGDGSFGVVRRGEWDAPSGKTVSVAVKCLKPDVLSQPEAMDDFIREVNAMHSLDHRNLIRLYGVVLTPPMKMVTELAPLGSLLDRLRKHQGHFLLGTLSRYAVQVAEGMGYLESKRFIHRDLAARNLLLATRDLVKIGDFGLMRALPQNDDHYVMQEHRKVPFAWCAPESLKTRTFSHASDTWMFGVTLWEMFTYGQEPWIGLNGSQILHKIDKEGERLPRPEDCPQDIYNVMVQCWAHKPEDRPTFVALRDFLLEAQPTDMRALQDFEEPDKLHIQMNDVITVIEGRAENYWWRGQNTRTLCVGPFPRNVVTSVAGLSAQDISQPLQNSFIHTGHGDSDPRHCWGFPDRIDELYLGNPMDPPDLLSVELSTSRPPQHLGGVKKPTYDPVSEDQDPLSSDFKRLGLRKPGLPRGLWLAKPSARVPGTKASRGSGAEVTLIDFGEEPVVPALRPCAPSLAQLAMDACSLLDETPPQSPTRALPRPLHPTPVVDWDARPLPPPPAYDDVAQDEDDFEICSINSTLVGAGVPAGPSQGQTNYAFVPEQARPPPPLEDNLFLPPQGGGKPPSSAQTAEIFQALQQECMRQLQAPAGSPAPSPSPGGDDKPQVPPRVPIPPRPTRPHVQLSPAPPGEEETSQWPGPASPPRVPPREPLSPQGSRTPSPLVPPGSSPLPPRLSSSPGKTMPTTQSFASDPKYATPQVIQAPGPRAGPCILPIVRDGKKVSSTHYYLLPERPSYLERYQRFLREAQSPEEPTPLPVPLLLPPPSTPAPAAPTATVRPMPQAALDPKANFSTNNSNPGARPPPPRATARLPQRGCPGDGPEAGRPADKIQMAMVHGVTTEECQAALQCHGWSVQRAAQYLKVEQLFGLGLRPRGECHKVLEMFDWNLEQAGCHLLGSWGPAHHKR
Mast/stem cell growth factor receptor Kit, sequence (P10721 whole entry): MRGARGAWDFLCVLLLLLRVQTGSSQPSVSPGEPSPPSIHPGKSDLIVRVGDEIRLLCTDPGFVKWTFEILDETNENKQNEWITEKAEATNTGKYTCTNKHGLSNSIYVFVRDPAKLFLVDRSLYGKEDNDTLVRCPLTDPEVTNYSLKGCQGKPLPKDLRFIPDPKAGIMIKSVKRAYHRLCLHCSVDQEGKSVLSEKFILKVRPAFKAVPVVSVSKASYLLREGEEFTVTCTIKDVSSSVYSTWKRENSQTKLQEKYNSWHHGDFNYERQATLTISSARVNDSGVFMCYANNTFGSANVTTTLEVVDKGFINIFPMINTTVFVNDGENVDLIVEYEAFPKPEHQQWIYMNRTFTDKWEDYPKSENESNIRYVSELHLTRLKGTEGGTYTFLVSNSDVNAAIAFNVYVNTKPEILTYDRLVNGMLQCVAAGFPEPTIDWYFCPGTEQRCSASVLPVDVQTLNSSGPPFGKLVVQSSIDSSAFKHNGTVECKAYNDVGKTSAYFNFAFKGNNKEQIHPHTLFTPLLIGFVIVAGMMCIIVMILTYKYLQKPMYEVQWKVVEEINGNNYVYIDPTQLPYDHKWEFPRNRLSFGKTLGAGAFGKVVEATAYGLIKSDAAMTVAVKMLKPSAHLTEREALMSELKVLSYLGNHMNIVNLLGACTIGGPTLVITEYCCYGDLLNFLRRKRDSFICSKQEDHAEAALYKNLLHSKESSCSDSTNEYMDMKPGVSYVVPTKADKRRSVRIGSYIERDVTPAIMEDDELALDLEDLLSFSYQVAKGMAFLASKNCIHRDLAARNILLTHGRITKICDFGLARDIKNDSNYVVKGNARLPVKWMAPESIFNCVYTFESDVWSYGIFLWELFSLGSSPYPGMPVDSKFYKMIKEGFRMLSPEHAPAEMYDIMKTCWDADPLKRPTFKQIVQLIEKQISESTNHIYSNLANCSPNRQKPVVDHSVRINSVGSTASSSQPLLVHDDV
Vascular endothelial growth factor receptor 1, sequence (P17948 whole entry): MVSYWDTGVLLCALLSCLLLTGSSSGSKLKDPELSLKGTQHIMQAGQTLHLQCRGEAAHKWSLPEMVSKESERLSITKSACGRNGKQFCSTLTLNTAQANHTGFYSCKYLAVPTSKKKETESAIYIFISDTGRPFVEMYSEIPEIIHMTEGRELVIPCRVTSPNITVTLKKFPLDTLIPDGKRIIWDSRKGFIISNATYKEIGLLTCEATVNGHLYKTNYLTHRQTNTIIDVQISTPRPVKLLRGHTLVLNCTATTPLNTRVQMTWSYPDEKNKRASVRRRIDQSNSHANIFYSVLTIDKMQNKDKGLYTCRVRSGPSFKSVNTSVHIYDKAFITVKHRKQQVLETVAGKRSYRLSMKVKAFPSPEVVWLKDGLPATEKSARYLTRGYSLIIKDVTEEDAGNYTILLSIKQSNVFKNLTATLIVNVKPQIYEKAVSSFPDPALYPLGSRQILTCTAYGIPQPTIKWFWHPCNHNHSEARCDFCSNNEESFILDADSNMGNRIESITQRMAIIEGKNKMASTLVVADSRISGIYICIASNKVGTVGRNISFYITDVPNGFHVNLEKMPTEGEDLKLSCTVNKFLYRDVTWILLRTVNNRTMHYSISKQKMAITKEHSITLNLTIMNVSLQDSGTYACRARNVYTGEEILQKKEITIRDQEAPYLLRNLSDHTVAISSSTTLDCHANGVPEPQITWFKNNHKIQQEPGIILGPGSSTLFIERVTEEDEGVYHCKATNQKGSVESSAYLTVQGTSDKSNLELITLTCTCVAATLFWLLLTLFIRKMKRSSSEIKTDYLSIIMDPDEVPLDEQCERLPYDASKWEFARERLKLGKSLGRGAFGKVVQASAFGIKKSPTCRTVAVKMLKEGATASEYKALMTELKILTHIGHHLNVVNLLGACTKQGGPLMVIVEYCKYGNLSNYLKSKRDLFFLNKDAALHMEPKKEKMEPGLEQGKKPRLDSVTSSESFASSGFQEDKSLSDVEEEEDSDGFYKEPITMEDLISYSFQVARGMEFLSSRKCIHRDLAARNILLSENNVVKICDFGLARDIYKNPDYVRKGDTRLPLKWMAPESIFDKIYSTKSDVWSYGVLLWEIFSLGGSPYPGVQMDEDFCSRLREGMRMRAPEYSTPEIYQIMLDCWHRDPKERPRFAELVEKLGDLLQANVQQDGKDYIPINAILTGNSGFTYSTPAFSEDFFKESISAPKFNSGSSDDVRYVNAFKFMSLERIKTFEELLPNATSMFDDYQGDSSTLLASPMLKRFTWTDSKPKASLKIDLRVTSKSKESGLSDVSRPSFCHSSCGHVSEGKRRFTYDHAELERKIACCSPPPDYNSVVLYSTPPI
Tyrosine-protein kinase Lyn, sequence (P07948 whole entry): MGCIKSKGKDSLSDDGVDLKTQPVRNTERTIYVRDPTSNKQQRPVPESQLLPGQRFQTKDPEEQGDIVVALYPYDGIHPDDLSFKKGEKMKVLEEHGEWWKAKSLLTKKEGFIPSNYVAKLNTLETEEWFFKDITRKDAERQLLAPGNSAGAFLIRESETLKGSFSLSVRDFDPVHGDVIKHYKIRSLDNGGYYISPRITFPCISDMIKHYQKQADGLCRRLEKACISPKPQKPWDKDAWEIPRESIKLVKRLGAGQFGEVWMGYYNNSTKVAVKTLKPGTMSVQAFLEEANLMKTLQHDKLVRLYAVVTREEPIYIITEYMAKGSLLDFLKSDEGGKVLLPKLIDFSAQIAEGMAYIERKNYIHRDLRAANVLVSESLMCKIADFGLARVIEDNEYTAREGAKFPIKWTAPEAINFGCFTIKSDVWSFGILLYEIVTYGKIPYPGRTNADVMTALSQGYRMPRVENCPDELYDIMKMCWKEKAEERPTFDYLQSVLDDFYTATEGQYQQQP
Tyrosine-protein kinase JAK3, sequence (P52333 whole entry): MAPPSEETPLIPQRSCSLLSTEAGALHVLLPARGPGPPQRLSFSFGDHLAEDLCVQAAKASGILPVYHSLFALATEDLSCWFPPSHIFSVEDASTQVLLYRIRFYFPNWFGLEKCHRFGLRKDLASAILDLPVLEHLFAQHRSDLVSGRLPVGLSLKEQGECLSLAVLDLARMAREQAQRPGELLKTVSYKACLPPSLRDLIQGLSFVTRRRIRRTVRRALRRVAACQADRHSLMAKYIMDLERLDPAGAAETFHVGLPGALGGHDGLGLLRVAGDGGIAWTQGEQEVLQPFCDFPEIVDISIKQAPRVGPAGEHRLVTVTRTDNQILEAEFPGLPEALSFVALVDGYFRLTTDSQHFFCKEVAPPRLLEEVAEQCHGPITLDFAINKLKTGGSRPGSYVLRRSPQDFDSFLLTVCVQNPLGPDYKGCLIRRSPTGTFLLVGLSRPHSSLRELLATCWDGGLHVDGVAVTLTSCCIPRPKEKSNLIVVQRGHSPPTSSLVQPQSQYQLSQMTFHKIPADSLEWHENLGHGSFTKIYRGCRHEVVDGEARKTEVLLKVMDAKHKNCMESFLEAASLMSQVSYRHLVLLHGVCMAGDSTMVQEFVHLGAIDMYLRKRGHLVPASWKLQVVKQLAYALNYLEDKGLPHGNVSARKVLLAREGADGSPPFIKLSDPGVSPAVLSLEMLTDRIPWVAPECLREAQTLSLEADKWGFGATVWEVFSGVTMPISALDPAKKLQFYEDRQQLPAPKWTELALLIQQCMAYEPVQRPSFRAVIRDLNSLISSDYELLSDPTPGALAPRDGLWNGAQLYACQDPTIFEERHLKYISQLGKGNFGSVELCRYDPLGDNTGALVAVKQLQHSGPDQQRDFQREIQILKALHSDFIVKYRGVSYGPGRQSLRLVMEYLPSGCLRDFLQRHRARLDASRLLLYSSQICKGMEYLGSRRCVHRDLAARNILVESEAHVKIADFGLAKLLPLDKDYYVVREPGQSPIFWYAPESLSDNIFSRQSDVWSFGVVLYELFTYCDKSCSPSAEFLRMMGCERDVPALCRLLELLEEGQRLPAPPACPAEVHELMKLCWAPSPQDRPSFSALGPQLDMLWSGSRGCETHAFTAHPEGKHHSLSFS

| Compound | Ki [1] | Ki [2] | Ki [3] | Ki [4] | Ki [5] | Ki [6] | Ki [7] | Ki (Activated CDC42 kinase 1) | Ki [8] | Ki [11] | Cmax [27] | AUC [29] | clearance [30] | bioavailability [31] | Vd [32] | half-life [33] | Tmax [34] | AUC [35] | Vd [36] | half-life [37] | further results |
| --- | --- | --- | --- | --- | --- | --- | --- | --- | --- | --- | --- | --- | --- | --- | --- | --- | --- | --- | --- | --- | --- |
| CCOc1nc(NC(C)=O)cc(N)c1C#N | > 8.6 µM | > 1.7 µM | > 0.44 µM | > 1.4 µM | > 0.81 µM | > 1.4 µM | > 1.5 µM | > 9.5 µM | > 1.5 µM | > 9.4 µM | – | – | – | – | – | – | – | – | – | – | Ki [9]: > 1.2 µM; Ki [10]: > 0.71 µM; Ki [12]: > 1.7 µM; Ki [13]: > 1.4 µM |
| CC(=O)Nc1cc(N)c(C#N)c(-c2ccccc2)n1 | > 8.6 µM | > 1.7 µM | > 0.44 µM | > 1.4 µM | > 0.81 µM | > 1.4 µM | > 1.5 µM | > 9.5 µM | > 1.5 µM | > 9.4 µM | – | – | – | – | – | – | – | – | – | – | Ki [14]: > 2.5 µM; Ki [15]: > 3.2 µM; Ki [16]: > 2.5 µM; Ki [17]: > 2.7 µM; Ki [18]: > 1.9 µM; Ki [19]: > 4.5 µM; Ki [20]: > 2.5 µM; Ki [21]: > 1.9 µM; Ki [22]: > 2.9 µM; Ki [23]: > 5.5 µM; Ki [24]: > 1.9 µM; Ki [9]: > 1.2 µM; Ki [25]: > 3.8 µM; Ki [10]: > 0.71 µM; Ki [26]: > 4.7 µM; Ki [12]: > 1.7 µM; Ki (Insulin receptor): > 5.2 µM; Ki [13]: > 1.4 µM |
| CCOc1nc(NC(=O)Cc2cc(OC)ccc2OC)cc(N)c1C#N | > 8.6 µM | – | – | – | – | – | – | > 9.5 µM | – | > 9.4 µM | 310 nM | 110 ng·h/mL | 20 mL/min/kg | 2.7% | 2.6 L/kg | 1.1 h | 0.033 h | 4100 ng·h/mL | 1.2 L/kg | 1.4 h | Ki [28]: > 6.9 µM |
| CCOc1nc(NC(=O)Cc2cc(OC)c(S(C)(=O)=O)cc2OC)cc(N)c1Cl | > 8.6 µM | – | – | – | – | – | – | > 9.5 µM | – | > 9.4 µM | 1420 nM | 1500 ng·h/mL | 28.3 mL/min/kg | 49% | 2 L/kg | 2.1 h | 0.67 h | 3000 ng·h/mL | 1.6 L/kg | 0.8 h | Ki [38]: 0.061 µM |
| CCOc1nc(NC(=O)Cc2cc(OC)c(S(C)(=O)=O)cc2OC)cc(N)c1C#N | > 8.6 µM | – | – | – | – | – | – | > 9.5 µM | – | > 9.4 µM | 1360 nM | 1100 ng·h/mL | 25 mL/min/kg | 31% | 4.7 L/kg | 1.5 h | 0.5 h | 3500 ng·h/mL | 1.5 L/kg | 2 h | Ki [38]: 0.072 µM |
| COc1cc(S(C)(=O)=O)c(OC)cc1CC(=O)Nc1cc(N)c(C#N)c(OC(C)C)n1 | > 8.6 µM | – | – | – | – | – | – | > 9.5 µM | – | > 9.4 µM | 80 nM | 120 ng·h/mL | 50 mL/min/kg | 5.7% | 8.6 L/kg | 2.9 h | 0.75 h | 2200 ng·h/mL | 1.6 L/kg | 2 h | – |

From ChEMBL document CHEMBL1148638, “Aminopyridine-based c-Jun N-terminal kinase inhibitors with cellular activity and minimal cross-kinase activity” (J Med Chem, 2006)
